# UCH37 inh = human UCH37 deubiquitinating enzyme inhibition | purified proteasome/UCH37, Ub-AMC cleavage fluorescence | inhibition, % (concentration not given with the values) | hit rate 0.33% among 330,000 | AID 588478;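 active means mean inhibition over replicate wells above about 20%, limit read from the data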;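 further: 0% = compound-free wells with enzyme and 100% = wells lacking proteasome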
# Target sequence (Q9Y5K5 whole entry, looked up): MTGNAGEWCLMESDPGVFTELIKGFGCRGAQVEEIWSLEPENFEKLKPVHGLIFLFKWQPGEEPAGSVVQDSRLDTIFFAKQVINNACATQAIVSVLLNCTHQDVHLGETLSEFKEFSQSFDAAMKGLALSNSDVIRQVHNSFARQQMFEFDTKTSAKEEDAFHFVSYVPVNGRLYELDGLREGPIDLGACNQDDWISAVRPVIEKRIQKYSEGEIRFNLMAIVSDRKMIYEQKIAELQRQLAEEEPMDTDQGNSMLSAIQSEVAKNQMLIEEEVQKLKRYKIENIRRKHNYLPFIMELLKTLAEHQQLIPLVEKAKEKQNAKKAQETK
#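 Test system – human UCH37 enzyme supplied as purified proteasome complex · Incubation – 30 min preincubation with enzyme, 25 min cleavage at room temperature · Detection – AMC fluorescence from Ub-AMC cleavage, excitation 355 nm, emission 460 nm · Benchmarks – no-proteasome wells (full inhibition) and compound-free wells (no inhibition)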
# Apaf1 inhib = blocks human Apaf-1 apoptosome activity. O14727. reconstituted apoptosome caspase-3 activity, DEVD-Rh110 fluorescence. inhibition, % at 20 µM. hit rate 0.71% among 330,000. AID 489030; active means inhibition of at least 40% at 20 µM;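 further: plate controls were DMSO wells for no effect and DEVD-CHO caspase inhibitor wells for full effect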
#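 System: reconstituted apoptosome with Apaf-1, cytochrome c, caspase-9, procaspase-3, dATP; Signal: Rh110 fluorescence intensity; Schedule: 30 min compound preincubation, 50 min activation, room temperature; Reagent: cytochrome c trigger plus (Z-DEVD)2-Rh110 caspase-3 substrate.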
# PREPL inh = inhibits the human prolyl oligopeptidase-like enzyme | Q4J6C6 | recombinant PREPL, fluorescence polarization activity-based probe | inhibition, % at 5.96 µM | hit rate 0.68% among 320,000; in the data active means inhibition above about 43%;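 further: 0% = enzyme with DMSO and 100% = wells lacking enzyme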
# UBC13 inh = blocks human UBC13 polyubiquitin chain formation; P61088; TR-FRET; inhibition, % at 20 µM; hit rate 0.47% among 330,000; in the data active means inhibition above about 45%, passing the limit was not always enough; inconclusive means no clear call, values can overlap the other calls
# Casp3 counter = caspase-3 inhibition (UBC13 counter-screen); inhibition, % at 20 µM; Recombinant caspase-3, Caspase-Glo 3/7 luminescence, 60 min; hit rate 4% among 1,400; shares compounds with UBC13 inh;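 active means mean inhibition across replicates above about 26%, limit read from the data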;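 further: plate controls were DMSO with caspase-3 for no effect and DMSO wells lacking enzyme for full effect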
# Target sequence (P42574 whole entry, looked up): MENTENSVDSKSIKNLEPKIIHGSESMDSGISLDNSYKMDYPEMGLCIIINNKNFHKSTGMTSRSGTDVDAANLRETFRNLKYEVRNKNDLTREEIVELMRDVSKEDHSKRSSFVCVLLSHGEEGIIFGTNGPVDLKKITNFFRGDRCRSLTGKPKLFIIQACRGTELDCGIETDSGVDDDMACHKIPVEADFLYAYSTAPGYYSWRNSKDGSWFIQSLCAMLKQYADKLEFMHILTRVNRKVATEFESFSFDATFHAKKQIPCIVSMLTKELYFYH
# UBC13 conf = confirmation of human UBC13 polyubiquitin inhibitors; shares compounds with UBC13 inh; UBC13 polyubiquitination, TR-FRET, biochemical; inhibition, % at 10 µM; hit rate 68% among 1,400; AID 488859; in the data active means inhibition above about 45%; inconclusive means no clear call, values can overlap the other calls
# Starred values were filed as active, the others as inactive; i = inactive; u = inconclusive; x = no result given. Only some compounds are listed: those with a hit (about 1.5% of all), similar ones and a draw of the others.
SMILES,UCH37 inh,Apaf1 inhib,PREPL inh,UBC13 inh,Casp3 counter,UBC13 conf
Cc1ccc(NC(=S)NNC(=O)c2nnn(-c3ccccc3)c2C)cc1,2.4,8.5,-3.3,45.0*,3.2,48.2*
Cc1c(C=NNC(=O)C(NC(=O)c2ccc3c(c2)OCO3)C(C)C)c2ccccc2n1C (stereo not drawn),0.1,x,x,x,x,x
COc1cc(C(=O)NCC(=O)NN=Cc2ccccn2)cc(OC)c1OC,2.3,x,x,x,x,x
CCc1ccc(N(C(=O)c2snc(C(N)=O)c2N)C(C(=O)NCC2CCCO2)c2ccco2)cc1 (stereo not drawn),9.3,16.7,-4.7,61.0*,0.7,58.7*
O=C(Cc1ccccc1)NCC(=O)NN=Cc1ccc(Cl)cc1,0.6,x,x,x,x,x
O=C(NC1(C(F)(F)F)N=C2SCCN2C1=O)c1cccnc1 (stereo not drawn),0.0,1.3,-10.9,47.8*,-2.9,-8.3
Cn1c(SCC(=O)NCC2CCCO2)ncc(C(=O)Nc2ccccc2)c1=O (stereo not drawn),-141.4,-0.5,-8.0,68.9*,96.3*,65.7*
COC(=O)c1ccc(C=Nn2c(C)nnc2C)cc1,-1.4,x,x,x,x,x
O=C(CCC1CCCCC1)NCCN1C2=NC[C@H](Cc3ccccc3)N2C[C@H]1Cc1ccc(O)cc1,0.9,12.5,-18.3,64.6*,2.3,60.5*
COc1ccc(CCNC(=O)CC(C)=NNC(=O)C2CCCCC2)cc1OC,4.4,x,x,x,x,x
COc1ccc(C)c2sc(N(CCCN(C)C)C(=O)c3ccc(S(=O)(=O)N(C)C)cc3)nc12,4.0,-6.9,7.8,48.6*,-5.1,54.4*
COc1ccc(-c2oc(N=CN3CCCC3)c(C#N)c2-c2ccc(OC)cc2)cc1,4.6,x,x,x,x,x
CC(=NNC(=O)c1nn(C)c(C)c1Br)c1cccc(NC(=O)c2ccc(F)cc2)c1,-0.8,x,x,x,x,x
O=C1c2cc(Cl)ccc2OC2(CCNCC2)C12CC(c1ccc(Cl)cc1)=NO2 (stereo not drawn),-0.3,20.5,-34.2,48.4*,2.7,41.4
CCOc1cc(C=NNC(=O)c2ccc(NC(=O)C(C)(C)C)cc2)ccc1OC(=O)c1ccc(C)cc1,0.8,x,x,x,x,x
Cc1ncc(CO)c(C=NNC(=O)c2ccoc2C)c1O,-404.2,x,x,x,x,x
O=C(CCCCCN1C(=O)c2ccccc2C1=O)NCCc1nc2ccccc2[nH]1,1.0,14.9,11.4,55.6*,0.1,53.1*
CC(C)Oc1ccc(Cl)cc1Nc1nc(NCCO)nc(N2CCCC2)n1,0.5,24.6,10.4,59.7*,7.8,34.3
CCC(C)(C)NC(=O)CN(C(=O)c1snc(C(N)=O)c1N)c1ccc2nc(C)sc2c1,-11.9,-0.2,11.1,73.6*,1.7,83.0*
Cc1cccc2c1-c1sc(C(=O)NCCCN3CCC(C)CC3)cc1CO2,i,26.4,38.3,53.2*,1.8,86.2*
O=[N+]([O-])c1cccc(C=NNc2nc(N3CCCCC3)nc(N3CCCCC3)n2)c1,3.6,x,x,x,x,x
Cc1c(C=NNC(=O)c2cccs2)c2ccccc2n1Cc1ccccc1Cl,-146.7,x,x,x,x,x
NC(=S)NN=Cc1ccc(OC(=O)c2cccnc2)cc1,4.1,x,x,x,x,x
Cc1[nH]n(-c2ccc(Cl)cc2)c(=O)c1C(=O)c1ccccc1,5.7,6.4,5.7,-2.7,x,x
Cc1ccc(CNC(=O)CSc2ncc(C(=O)Nc3ccccc3)c(=O)n2C)cc1,-141.2,-8.6,-6.6,54.7*,95.0*,62.7*
SMILES,UCH37 inh,Apaf1 inhib,PREPL inh,UBC13 inh,Casp3 counter,UBC13 conf
COc1cc(C#Cc2c(-c3cncn3C)n(C)c3ccc(Br)cc23)cc(OC)c1,0.2,39.4,23.1,46.3*,-3.0,37.0
COc1cc(N)c2ncccc2c1OC,4.4,x,x,x,x,x
COc1ccc(Cn2c(SCC(=O)NCc3ccco3)nc3ccsc3c2=O)cc1,-1.1,-1.5,6.2,66.2*,-4.1,74.4*
CNC[C@@H](Cc1ccccc1)NC[C@@H](CC1CCCCC1)NCCCc1ccccc1,2.6,23.5,13.8,93.4*,-2.0,75.8*
O=[N+]([O-])c1c(-c2cn[nH]c2)n[nH]c1-c1cn[nH]c1,6.3,-11.2,0.5,55.5*,4.4,53.2*
Cc1sc2ncnc(N)c2c1C,2.8,-15.7,-17.9,61.0*,-6.9,49.2*
Cc1cc(C(=NO)C(C)(C)NO)ccc1Cl,3.8,x,x,x,x,x
CCCOc1ccc(C(=O)NNC(=S)NC(=O)CC)cc1,-39.0,18.0,14.6,66.4*,-0.3,82.7*
COc1ccc(-c2nn(-c3ccccc3)cc2/C=C/C(=O)OCC(=O)Nc2ccccc2C#N)cc1,x,-36.4,-1.8,12.2,x,x
O=C(c1cc(-c2cccc(Cl)c2)on1)N1CCN(c2ccc(F)cc2)CC1,-2.6,12.8,-9.9,8.0,x,x
COc1cccc(CNCCc2c[nH]c3ccccc23)c1OCc1ccccc1,2.0,1.9,-36.2,38.7,x,x
CCOc1ccccc1NC(=O)CN1CCC(C(=O)c2ccc(F)cc2)CC1,5.8,23.1,10.7,72.8*,0.2,77.8*
CC(=NNC(=O)c1cc2ccccc2cc1O)c1ccco1,6.4,x,x,x,x,x
CCOC(=O)C1CCN(C(=O)Nc2ccc3c(c2)nc(C)n3C)CC1,0.3,-3.7,9.8,-4.2,x,x
NCCCNCCCCNCCCN,2.2,29.3,-2.7,93.1*,-2.7,73.4*
O=C(Nc1ccc2cn[nH]c2c1)c1c(Cl)cccc1Cl,2.3,9.0,0.7,4.7,x,x
CCCCOC(=O)Cn1c(=O)n(CC(=O)OCCCC)c2ccccc21,3.3,-0.9,24.6,1.9,x,x
c1ccc(Nc2nc(-c3ccccn3)cs2)cc1,-0.1,10.8,24.8,-14.8,x,x
CC(CC(=O)Nc1cc(Cl)ccc1C)=NNC(N)=O,1.7,x,x,x,x,x
COc1ccc(Cl)cc1Nc1nc(NCCO)nc(N2CCCC2)n1,1.4,13.9,11.9,8.1,x,x
CCc1nnc(NS(=O)(=O)c2ccc(NS(=O)(=O)c3ccccc3[N+](=O)[O-])cc2)s1,-0.2,25.6,6.3,-9.2,x,x
CC(/C=N/NC(=O)c1sc(N)nc1C)=C\c1ccccc1,x,-12.6,16.4,85.2*,42.7*,96.1*
COc1ccc(C=NNC(=O)c2cccc(OC(F)(F)C(F)F)c2)cc1O,2.2,x,x,x,x,x
CCC(=O)NC(=S)NNC(=O)c1ccc(NC(=O)c2ccccc2)cc1,-2.7,-8.1,-3.5,70.7*,12.5,91.2*
c1coc(-c2nc3ccccc3nc2-c2ccco2)c1,-136.7,31.5,31.8,-11.2,x,x
CCOC(=O)c1cc(-c2ccccc2)nc2c1c(C)nn2-c1ccccn1,-122.5,16.0,-6.4,61.8*,1.0,44.9
CCCN(CCC)C(=O)C[n+]1cccc(C=NO)c1,-1.2,x,x,x,x,x
Cc1ccc(CNC(=O)CSc2nc3ccsc3c(=O)n2Cc2ccc(C(=O)O)cc2)cc1,2.8,4.4,10.5,56.0*,5.5,64.3*
